# B1: Osa-1-4 twister ribozyme (parent)
# chain: CCGCCUAACACUGCCAAUGCCGGUCCCAAGCCCGGAUAAAAGUGGAGGGGGCGG
# Variants of: B1
# Assay: self-cleavage, relative activity (ratio to wild type); higher = more cleavage; co-transcriptional
# Method in brief: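 The 48 positions downstream of the cleavage site in a 54-nucleotide Oryza sativa twister ribozyme template were synthesised at 97 % wild-type base and 1 % of each other base. The template was transcribed in vitro at 37 °C for 2 h, with self-cleavage allowed during transcription. Reads with or without upstream sequence after deep sequencing marked cleavage status, and relative activity is fraction cleaved normalised to wild type.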
row,Variant,self-cleavage
1,C21U G54U,0.93
2,C21U G54A,0.96
3,C21U G54C,0.89
4,C21G G49A,0.05
5,C21G G49C,0.03
6,C21G G49U,0.02
7,C21G G48C,0.03
8,C21G G48U,0.02
9,C21G G48A,0.03
10,C21U G51U,0.67
11,C21U G51C,0.09
12,C21U G51A,0.9
13,C21G G19C,0.02
14,C21G G19U,0.03
15,C21G G19A,0.05
16,C21G C52U,0.1
17,C21G C52A,0.1
18,C21G C52G,0.18
19,G22C G54A,0.08
20,G22C G54C,0.15
21,G22C G54U,0.16
22,G22A G54A,0.77
23,G22A G54U,0.84
24,G22A G54C,0.82

row,Variant,self-cleavage
1,G22C G47C,0.02
2,G22C G47U,0.04
3,G22C G47A,0.03
4,G22A G30U,0.05
5,G22A G30C,0.05
6,G22A G30A,0.05
7,G22U G44U,0.47
8,G22U G44C,0.81
9,G22U G44A,0.72
10,G22U G50C,0.3
11,G22U G50A,0.91
12,G22U G50U,0.75
13,G22A U37C,1.01
14,G22A U37A,1.06
15,G22A U37G,1
16,G22A G44A,0.94
17,G22A G44C,0.92
18,G22A G44U,0.84
19,G22U G49A,0.07
20,G22U G49C,0.05
21,G22U G49U,0.05
22,C21G G47U,0.03
23,C21G G47C,0.04
24,C21G G47A,0.03

row,Variant,self-cleavage
1,C21U C25A,0.11
2,C21U C25G,0.14
3,C21U C25U,0.88
4,G22C G50C,0.05
5,G22C G50U,0.11
6,G22C G50A,0.34
7,C21U G13A,0.11
8,C21U G13U,0.04
9,C21U G13C,0.03
10,C21G G13C,0.01
11,C21G G13A,0.02
12,C21G G13U,0.02
13,G22A G53A,0.51
14,G22A G53C,0.09
15,G22A G53U,0.14
16,C21U U37A,1.07
17,C21U U37G,1.04
18,C21U U37C,1.05
19,G22U U18C,0.68
20,G22U U18A,0.84
21,C21U G35C,0.1
22,C21U G35A,0.98
23,C21U G35U,0.57
24,G22U G30U,0.03

row,Variant,self-cleavage
1,G22U G30A,0.03
2,G22U G30C,0.04
3,C21G G45A,0.04
4,C21G G45U,0.02
5,C21G G45C,0.02
6,C21U G50U,1.03
7,C21U G50A,0.97
8,C21U G50C,0.94
9,C21U G19U,0.21
10,C21U G19C,0.04
11,C21U G19A,0.66
12,G22A G45U,0.08
13,G22A G45C,0.06
14,G22A G45A,0.15
15,G22U G35A,0.36
16,G22U G35C,0.11
17,G22U G35U,0.41
18,G22C G23C,0.02
19,G22C G23A,0.06
20,G22C G23U,0.03
21,C21G G54U,0.11
22,C21G G54C,0.07
23,C21G G54A,0.07
24,C21G G30U,0.02

row,Variant,self-cleavage
1,C21G G30C,0.02
2,C21G G30A,0.02
3,G22U G45C,0.04
4,G22U G45U,0.06
5,G22U G45A,0.11
6,G22A G34C,0.11
7,G22A G34A,0.14
8,G22A G34U,0.21
9,C21U,1.03
10,C21U U43G,0.47
11,C21U U43C,0.32
12,C21U U43A,0.89
13,G22C U43A,0.04
14,G22C U43C,0.03
15,G22C U43G,0.04
16,C21G U43G,0.08
17,C21G U43A,0.09
18,C21G U43C,0.05
19,G22A G23C,0.05
20,G22A G23U,0.08
21,G22A G23A,0.12
22,C21G C31U,0.05
23,C21G C31G,0.06
24,C21G C31A,0.02

row,Variant,self-cleavage
1,C21G G22C,0.16
2,C21G G22U,0.5
3,C21G G22A,0.49
4,C21U G47U,0.23
5,C21U G47C,0.12
6,C21U G47A,0.19
7,G22A G47U,0.12
8,G22A G47A,0.13
9,G22A G47C,0.08
10,C21U C31G,0.14
11,C21U C31U,0.97
12,C21U C31A,0.06
13,G22A U24A,0.36
14,G22A U24G,0.13
15,G22A U24C,0.16
16,C21U C27A,0.15
17,C21U C27U,0.14
18,C21U C27G,0.09
19,C21U C9A,0.55
20,C21U C9U,0.92
21,C21U C9G,0.74
22,G22C G45A,0.03
23,G22C G45U,0.03
24,G22C G45C,0.02

row,Variant,self-cleavage
1,C21U U18G,0.78
2,C21U U18C,1.03
3,C21U U18A,1
4,C21U U12A,0.73
5,C21U U12G,0.26
6,C21U U12C,0.33
7,C21U G53A,0.64
8,C21U G53U,0.32
9,C21U G53C,0.1
10,C21U G30C,0.06
11,C21U G30A,0.04
12,C21U G30U,0.04
13,G22U U12G,0.05
14,G22U U12C,0.1
15,G22U U12A,0.13
16,G22C G48A,0.02
17,G22C G48C,0.02
18,G22C G48U,0.02
19,G22A G49C,0.08
20,G22A G49U,0.09
21,G22A G49A,0.12
22,C21U G22U,0.1
23,C21U G22A,0.26
24,C21U G22C,0.17

row,Variant,self-cleavage
1,C21U C32A,0.09
2,C21U C32G,0.11
3,C21U C32U,0.13
4,G22U G51U,0.38
5,G22U G51A,0.1
6,G22U G51C,0.08
7,G22C G30A,0.03
8,G22C G30U,0.02
9,G22C G30C,0.02
10,C21G U37G,0.14
11,C21G U37C,0.08
12,C21G U37A,0.13
13,G22U G53A,0.1
14,G22U G53U,0.12
15,G22U G53C,0.05
16,C21G G53U,0.04
17,C21G G53C,0.02
18,C21G G53A,0.08
19,C21U G44U,0.95
20,C21U G44C,0.99
21,C21U G44A,0.97
22,G22A U18C,0.98
23,G22A U18G,0.94
24,G22A U18A,1.02

row,Variant,self-cleavage
1,C21U C52A,0.97
2,C21U C52G,1.02
3,C21U C52U,1.02
4,G22C G49C,0.03
5,G22C G49A,0.03
6,G22C G49U,0.03
7,C21U U24C,0.26
8,C21U U24A,0.29
9,C21U U24G,0.09
10,G22C G51U,0.04
11,G22C G51A,0.04
12,G22C G51C,0.03
13,C21G C32A,0.03
14,C21G C32G,0.06
15,C21G C32U,0.02
16,G22A,1.05
17,G22C,0.19
18,G22U,0.93
19,C21U C26G,0.12
20,C21U C26U,0.88
21,C21U C26A,0.06
22,C21G U18G,0.11
23,C21G U18A,0.1
24,C21G U18C,0.08

row,Variant,self-cleavage
1,G22A G48A,0.08
2,G22A G48U,0.08
3,G22A G48C,0.09
4,C21U G42U,0.09
5,C21U G42A,0.51
6,C21U G42C,0.18
7,C21U G49U,0.14
8,C21U G49C,0.08
9,C21U G49A,0.14
10,G22A U43G,0.1
11,G22A U43A,0.3
12,G22A U43C,0.18
13,G22U G23U,0.07
14,G22U G23C,0.04
15,G22U G23A,0.08
16,G22C U12C,0.07
17,G22C U12A,0.05
18,G22C U12G,0.03
19,G22C G44C,0.06
20,G22C G44A,0.07
21,G22C G44U,0.07
22,C21G C33U,0.05
23,C21G C33G,0.05
24,C21G C33A,0.03

row,Variant,self-cleavage
1,C21G U24C,0.04
2,C21G U24A,0.06
3,C21G U24G,0.03
4,G22A G35C,0.11
5,G22A G35A,0.34
6,G22A G35U,0.32
7,C21U G23A,0.1
8,C21U G23U,0.06
9,C21U G23C,0.06
10,C21U G45C,0.07
11,C21U G45U,0.11
12,C21U G45A,0.22
13,G22A G51U,0.67
14,G22A G51C,0.14
15,G22A G51A,0.2
16,C21G G35A,0.08
17,C21G G35U,0.06
18,C21G G35C,0.03
19,G22U G42C,0.07
20,G22U G42U,0.05
21,G22U G42A,0.08
22,G22A G42A,0.17
23,G22A G42U,0.05
24,G22A G42C,0.1

row,Variant,self-cleavage
1,G22C U18G,0.17
2,G22C U18C,0.1
3,G22C U18A,0.14
4,G22A U12C,0.21
5,G22A U12A,0.35
6,G22A U12G,0.08
7,C21G G42A,0.05
8,C21G G42C,0.05
9,C21G G42U,0.02
10,C21U G48U,0.1
11,C21U G48A,0.1
12,C21U G48C,0.11
13,G22U G48A,0.04
14,G22U G48U,0.05
15,G22U G48C,0.06
16,G22C U24G,0.03
17,G22C U24A,0.04
18,G22C U24C,0.03
19,G22U G54C,0.64
20,G22U G54U,0.6
21,G22U G54A,0.58
22,C21U C33A,0.08
23,C21U C33U,0.47
24,C21U C33G,0.07

row,Variant,self-cleavage
1,C21G G51C,0.02
2,C21G G51U,0.06
3,C21G G51A,0.07
4,G22C U37C,0.14
5,G22C U37A,0.14
6,G22C U37G,0.17
7,G22C G42U,0.02
8,G22C G42A,0.03
9,G22C G42C,0.04
10,G22C G34C,0.05
11,G22C G34U,0.05
12,G22C G34A,0.05
13,G22C G53A,0.06
14,G22C G53U,0.04
15,G22C G53C,0.03
16,C21G G34C,0.83
17,C21G G34A,0.3
18,C21G G34U,0.89
19,G22U G47C,0.05
20,G22U G47U,0.07
21,G22U G47A,0.07
22,C21G G23C,0.03
23,C21G G23U,0.07
24,C21G G23A,0.07

row,Variant,self-cleavage
1,G22C G35U,0.04
2,G22C G35C,0.03
3,G22C G35A,0.03
4,G22U G34C,0.4
5,G22U G34U,0.79
6,G22U G34A,0.19
7,C21U G34A,1.05
8,C21U G34U,1.05
9,C21U G34C,0.96
10,C21G G44U,0.08
11,C21G G44C,0.08
12,C21G G44A,0.09
13,C21G G50U,0.1
14,C21G G50C,0.06
15,C21G G50A,0.09
16,C21G C27U,0.02
17,G22A G50A,1
18,G22A G50U,0.94
19,G22A G50C,0.68
20,C21G U12A,0.08
21,C21G U12C,0.04
22,C21G U12G,0.06
